Data: ChEMBL document CHEMBL1158700, “Phenolic constituents of the rhizomes of the Thai medicinal plant Belamcanda chinensis with proliferative activity for two breast cancer cell lines” (2005)

Tests used:
Format in all cases: functional
T47D [1] = experiment: Estrogenic activity in human T47D cells assessed as drug level causing stimulation of cell proliferation equivalent to 10 pM estradiol by alamar blue assay
Procedure, shortened: (§1)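 T47D cells were grown in RPMI-1640 with pyruvate, NEAA, glutamine and 10% FBS, then plated at 1 × 10^4 cells/well in phenol red-free RPMI with 5% DCC-treated FBS. Compounds were added in DMSO (1% DMSO control) and incubated 96 h at 37 °C, 5% CO2, alongside serial estradiol. Alamar Blue was read after 3 h (ex 530/em 590 nm). Values came from linear regression over ≥5 concentrations, quadruplicate.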

MCF7 [2] = experiment: Estrogenic activity in human MCF7 cells assessed as drug level causing stimulation of cell proliferation equivalent to 100 pM estradiol by alamar blue assay
Procedure, shortened: (§2)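 MCF-7 cells were maintained in MEM with 6 ng/mL insulin, pyruvate, NEAA, glutamine and 10% FBS. For the assay, 1 × 10^4 cells/well went into phenol red-free RPMI with 5% DCC-treated FBS. Compounds were given in DMSO (control 1% DMSO) at 10 nM–100 µM for 96 h at 37 °C. Estradiol dilutions served as reference. Read-out: Alamar Blue, 3 h, fluorescence ex 530/em 590 nm. Values came from linear regression, ≥5 concentrations, quadruplicate.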

MCF7 [3] = experiment: Estrogenic activity in human MCF7 cells assessed as drug level causing stimulation of cell proliferation equivalent to 10 pM estradiol by alamar blue assay; procedure, shortened: as §2
T47D [4] = experiment: Estrogenic activity in human T47D cells assessed as drug level causing stimulation of cell proliferation equivalent to 100 pM estradiol by alamar blue assay; procedure, shortened: as §1

Row | Compound | Activity (T47D [1]) | Activity (MCF7 [2]) | Activity (MCF7 [3]) | Activity (T47D [4])
1 | O=C(Cc1cc(O)cc(O)c1)c1ccc(O)cc1 [BELAMPHENONE] | 0.09 µM | 12.8 µM | 0.8 µM | 37.1 µM
2 | O=c1c(-c2ccc(O)cc2)coc2cc(O)cc(O)c12 [GENISTEIN] | 0.001 µM | 0.013 µM | 0.003 µM | 0.009 µM
3 | O=C(c1ccc(O)cc1)c1c(O)cc(O)cc1O [IRIFLOPHENONE] | 4.9 µM | 6.8 µM | 0.7 µM | –
4 | COc1c(O)cc2occ(-c3ccc(O)c(O)c3)c(=O)c2c1O [IRILIN D] | – | 12.7 µM | 5.6 µM | –
5 | COc1cc(-c2coc3cc4c(c(OC)c3c2=O)OCO4)cc(OC)c1OC [IRISFLORENTIN] | – | – | 50.3 µM | –
6 | COc1ccc(-c2coc3cc(O[C@@H]4O[C@H](CO)[C@@H](O)[C@H](O)[C@H]4O)c(OC)c(O)c3c2=O)cc1O [IRISTECTORIN A] | – | – | 26.1 µM | –
7 | COc1cc(-c2coc3cc(O[C@@H]4O[C@H](CO)[C@@H](O)[C@H](O)[C@H]4O)c(OC)c(O)c3c2=O)ccc1O [IRISTECTORIN B] | – | – | 77.3 µM | –
8 | Oc1ccc(/C=C/c2cc(O)cc(O)c2)cc1 [RESVERATROL] | 0.03 µM | – | 1.6 µM | –
9 | COc1c(O[C@@H]2O[C@H](CO)[C@@H](O)[C@H](O)[C@H]2O)cc2occ(-c3ccc(O)cc3)c(=O)c2c1O [TECTORIDIN] | 0.2 µM | 0.08 µM | 0.02 µM | –
10 | COc1c(O)cc2occ(-c3ccc(O)cc3)c(=O)c2c1O [TECTORIGENIN] | 0.04 µM | 1 µM | 0.3 µM | 0.5 µM
